These results are taken from ChEMBL document CHEMBL4265873, “Design and discovery of silybin analogues as antiproliferative compounds using a ring disjunctive - Based, natural product lead optimization approach” (Eur J Med Chem, 2017).

Data set [1] is described as follows: Selectivity index, ratio of IC50 for cytotoxicity in human CRL1459 cells incubated for 68 hrs by MTT assay to IC50 for cytotoxicity in human OV2008 cells incubated for 68 hrs by MTT assay. In kind it is toxicity, cell-based. The note with it: CRL1459 cells versus OV2008 cells, read-out: Ratio IC50. For orientation: Tetrazolium assays rely on reduction of a dye to a coloured formazan, in cell work by metabolically active cells.

A further data set concerns OV2008 (Homo sapiens). Nature of the data set: Induction of cell cycle arrest in human OV2008 cells assessed as increase in cell accumulation at subG1 phase at 2 to 4 uM incubated for 12 hrs by propidium iodide staining based flow cytometry. Background: Flow cytometry measures light scatter and fluorescence of single cells or particles in a stream.
For data set [2], the system named is A2780. Nature of the data set: Inhibition of cell proliferation of human A2780 cells at 1 to 8 uM incubated for 10 to 50 hrs. In kind it is functional, cell-based. The procedure, abridged:
(§1)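 OV2008 or A2780 cells were seeded at low density (1x10^3 cells/well) and given 0, 2, 4 or 8 µM. Live-cell images were taken every 2 h for up to 48 h. Confluence at each time point was quantified with a confluence mask and plotted as timeline curves. Means ± SD of three independent experiments.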

Another data set deals with ZR-75-1. Nature of the data set: Cytotoxicity in human ZR-75-1 cells assessed as reduction in cell viability incubated for 68 hrs by MTT assay. The note with it: ZR-75-1, 68 h. It is filed as functional, cell-based. The procedure, abridged:
(§2)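 Cells were trypsinised and seeded at 5x10^3 cells/well. Compound was added at 0, 0.1, 0.3, 1, 3, 10, 30 and 100 µM for 68 h. MTT (4 mg/mL solution) was then added for 4 h, and the formazan was dissolved in DMSO. Absorbance read at 570 nm. IC50 was derived from % survival across the eight concentrations. Mean ± SD of three independent experiments, each in triplicate.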

Data set [3] is described as follows: Selectivity index, ratio of IC50 for cytotoxicity in CHO cells incubated for 68 hrs by MTT assay to IC50 for cytotoxicity in human A2780 cells incubated for 68 hrs by MTT assay. As to conditions: Chinese hamster (CHO cells), CHO cells versus A2780 cells, read-out: Ratio IC50. In kind it is toxicity, cell-based.
In data set [4] the test system is 2008. Nature of the data set: Induction of apoptosis in human OV2008 cells assessed as apoptosis cells level at 2 uM incubated for 12 hrs by Alexa Fluor 488 annexin V and mito-tracker red CMXRos dye staining based flow cytometry (reference value: 19.6%). In kind it is functional. The procedure, abridged: (§3)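 Cells in complete medium were treated with 0, 2 or 4 µM for 12 h, then trypsinised. They were stained with MitoTracker Red (4 µL of 10 µM working solution per 1 mL of cells) for 30 min at 37 °C under 5% CO2. Cells were then resuspended in annexin-binding buffer with Alexa Fluor 488 annexin V for 15 min. Flow cytometry emission read at 530 and 585 nm. Two independent experiments, each in triplicate.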

Data set [5] has as its system 2008. Nature of the data set: Inhibition of cell proliferation of human OV2008 cells at 1 to 8 uM incubated for 10 to 50 hrs. It is filed as functional, cell-based. The essentials:
as §1

Data set [6] deals with 2008. Nature of the data set: Cytotoxicity in human OV2008 cells assessed as reduction in cell viability incubated for 68 hrs by MTT assay. The note with it: Homo sapiens, 2008, 68 h. In kind it is functional, cell-based. The essentials: as §2
Data set [7] concerns 2008. Nature of the data set: Induction of morphological changes in human OV2008 cells at 1 to 4 uM incubated for 68 hrs. In kind it is functional, cell-based. The essentials:
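OV2008 and A2780 cells, with CHO alongside, were exposed to 0, 1, 2 or 4 µM for 68 h. Each triplicate treatment was photographed at 20X under an inverted microscope to assess morphology.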

Data set [8] can be described thus: Selectivity index, ratio of IC50 for cytotoxicity in HEK293 cells incubated for 68 hrs by MTT assay to IC50 for cytotoxicity in human OV2008 cells incubated for 68 hrs by MTT assay. It is filed as toxicity, cell-based. The note with it: HEK293 cells versus OV2008 cells, read-out: Ratio IC50.
For data set [9], the system named is 2008. Nature of the data set: Induction of cell cycle arrest in human OV2008 cells assessed as cell accumulation at subG1 phase at 4 uM incubated for 12 hrs by propidium iodide staining based flow cytometry (reference value: 11.3%). In kind it is functional. The procedure, abridged: (§4)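 OV2008 cells were plated at 1x10^6 cells/well and incubated with 0, 2 or 4 µM for 12 h. Cells were trypsinised, washed and resuspended in ice-cold PBS, then stained with propidium iodide for at least 15 min. Phase distribution was measured by flow cytometry. Means ± SD of three independent experiments in triplicate.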

The test system of data set [10] is 2008. Nature of the data set: Induction of cell cycle arrest in human OV2008 cells assessed as cell accumulation at subG1 phase at 2 uM incubated for 12 hrs by propidium iodide staining based flow cytometry (reference value: 11.3%). In kind it is functional. The procedure, abridged: as §4
The species named for the next data set is Homo sapiens. Nature of the data set: Inhibition of tubulin alpha in human OV2008 cells assessed as induction of disturbance in cellular microtubule shape and integrity by measuring cell shrinkage and rounding at 2 to 4 uM after overnight incubation by immunofluorescence analysis. It is filed as cell-based.
Data set [11] deals with A2780. Nature of the data set: Induction of apoptosis in human A2780 cells assessed as apoptosis cells level at 2 uM incubated for 12 hrs by Alexa Fluor 488 annexin V and mito-tracker red CMXRos dye staining based flow cytometry (reference value: 0.0%). It is filed as functional. The essentials: as §3
In data set [12] the test system is 2008. Nature of the data set: Induction of cell cycle arrest in human OV2008 cells assessed as cell accumulation at G1 phase at 2 uM incubated for 12 hrs by propidium iodide staining based flow cytometry (reference value: 79.1%). It is filed as functional. The procedure, abridged:
as §4

pIC50: −log10 of the molar value. Active and inactive are the calls of the source. No cut-off for these calls is given here.

What is called pIC50 is the negative decadic logarithm of the IC50, by convention in mol/L. On to `O=C(/C=C/c1cccc(OCc2ccccc2)c1)c1ccc(O)cc1`, for which the selectivity ratio at 68 h in data set [1], in data set [3] and in [8] was 6 to 30 each time. Further, the Activity result was “Dose-dependent effect” with OV2008 (Homo sapiens); 38.1% with 2008 [4]; 33.9% with 2008 [9]; 25.5% in the data set with 2008 [10]; 37.3% in the data set on A2780 [11]; 58.4% in the data set with 2008 [12]. Also, the inhibition result in the data set with A2780 [2], with 2008 [5] and in the data set filed under Homo sapiens was “Active” throughout. The pIC50 in the data set with ZR-75-1 was 5.31; in the data set on 2008 [6], 6.10. The result with 2008 [7] was Active.
